According to ChEMBL document CHEMBL1221342, “Synthesis and in vitro antitumor activity of new 4,5-dihydropyrazole derivatives” (Bioorg Med Chem, 2010):

How the values were obtained:
Format in all cases: functional
[1] = Growth inhibition of human […] cells after 48 hrs by SRB assay; details: for TGI: read-out: pTGI (converted)
How it was run: (§1)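 NCI 60-cell-line screen. Cells grown in RPMI1640 with 5% fetal calf serum and 2 mM L-glutamine, with inoculum density set by cell line. Preincubated 24 h, then given compound in DMSO at 10^-4 to 10^-8 M (five 10-fold steps) for 48 h continuous exposure. Growth measured by SRB protein assay. GI50, TGI and LC50 reported as –log molar.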

BT-549 = assay: Growth inhibition of human BT549 cells after 48 hrs by SRB assay; details: BT-549, 48 h; for TGI: read-out: pTGI (converted); how it was run: as §1
HT-29 = assay: Growth inhibition of human HT-29 cells after 48 hrs by SRB assay; details: HT-29, 48 h; for TGI: read-out: pTGI (converted); how it was run: as §1
U-251 = assay: Growth inhibition of human U251 cells after 48 hrs by SRB assay; details: U-251, 48 h; for TGI: read-out: pTGI (converted); how it was run: as §1
T47D = assay: Growth inhibition of human T47D cells after 48 hrs by SRB assay; details: for TGI: read-out: pTGI (converted); how it was run: as §1
SK-MEL-5 = assay: Growth inhibition of human SK-MEL-5 cells after 48 hrs by SRB assay; details: SK-MEL-5, 48 h; for TGI: read-out: pTGI (converted); how it was run: as §1
[2] = Growth inhibition of human Hs 578T cells after 48 hrs by SRB assay; details: for TGI: read-out: pTGI (converted); how it was run: as §1
HL-60(TB) = assay: Growth inhibition of human HL-60(TB) cells after 48 hrs by SRB assay; details: HL-60, 48 h; for TGI: read-out: pTGI (converted)
How it was run: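 NCI 60-cell-line screen: cells grown in RPMI1640 with 5% fetal calf serum and 2 mM L-glutamine, preincubated 24 h, then exposed to compound in DMSO at five concentrations (10^-4 to 10^-8 M) for 48 h continuous exposure. Growth estimated by sulforhodamine B protein assay; reported as pGI50 (-log molar concentration inhibiting net cell growth by 50%).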

UACC-62 = assay: Growth inhibition of human UACC62 cells after 48 hrs by SRB assay; details: UACC-62, 48 h; for TGI: read-out: pTGI (converted); how it was run: as §1
EKVX = assay: Growth inhibition of human EKVX cells after 48 hrs by SRB assay; details: for TGI: read-out: pTGI (converted); how it was run: as §1
SF-539 = assay: Growth inhibition of human SF539 cells after 48 hrs by SRB assay; details: SF-539, 48 h; for TGI: read-out: pTGI (converted); how it was run: as §1
PC-3 = assay: Growth inhibition of human PC3 cells after 48 hrs by SRB assay; details: PC-3, 48 h; for TGI: read-out: pTGI (converted); how it was run: as §1
KM12 = assay: Growth inhibition of human KM12 cells after 48 hrs by SRB assay; details: KM12, 48 h; for TGI: read-out: pTGI (converted); how it was run: as §1
CCRF-CEM = assay: Growth inhibition of human CCRF-CEM cells after 48 hrs by SRB assay; details: for TGI: read-out: pTGI (converted); how it was run: as §1
HOP-62 = assay: Growth inhibition of human HOP62 cells after 48 hrs by SRB assay; details: HOP-62, 48 h; for TGI: read-out: pTGI (converted); how it was run: as §1
HCT-116 = assay: Growth inhibition of human HCT116 cells after 48 hrs by SRB assay; details: HCT-116, 48 h; for TGI: read-out: pTGI (converted); how it was run: as §1
HCC 2998 = assay: Growth inhibition of human HCC2998 cells after 48 hrs by SRB assay; details: HCC 2998, 48 h; for TGI: read-out: pTGI (converted); how it was run: as §1
MCF7 = assay: Growth inhibition of human MCF7 cells after 48 hrs by SRB assay; details: MCF7, 48 h; for TGI: read-out: pTGI (converted); how it was run: as §1
COLO 205 = assay: Growth inhibition of human COLO205 cells after 48 hrs by SRB assay; details: COLO 205, 48 h; for TGI: read-out: pTGI (converted); how it was run: as §1
SF-295 = assay: Growth inhibition of human SF295 cells after 48 hrs by SRB assay; details: SF-295, 48 h; for TGI: read-out: pTGI (converted); how it was run: as §1
IGROV-1 = assay: Growth inhibition of human IGROV1 cells after 48 hrs by SRB assay; details: IGROV-1, 48 h; for TGI: read-out: pTGI (converted); how it was run: as §1
K562 = assay: Growth inhibition of human K562 cells after 48 hrs by SRB assay; details: K562, 48 h; for TGI: read-out: pTGI (converted); how it was run: as §1
SF-268 = assay: Growth inhibition of human SF268 cells after 48 hrs by SRB assay; details: SF-268, 48 h; how it was run: as §1
TK-10 = assay: Growth inhibition of human TK10 cells after 48 hrs by SRB assay; details: TK-10, 48 h; for TGI: read-out: pTGI (converted); how it was run: as §1
A498 = assay: Growth inhibition of human A498 cells after 48 hrs by SRB assay; details: A498, 48 h; for TGI: read-out: pTGI (converted); how it was run: as §1
MDA-MB-435 = assay: Growth inhibition of human MDA-MB-435 cells after 48 hrs by SRB assay; details: MDA-MB-435, 48 h; for TGI: read-out: pTGI (converted); how it was run: as §1
OVCAR-8 = assay: Growth inhibition of human OVCAR8 cells after 48 hrs by SRB assay; details: OVCAR-8, 48 h; for TGI: read-out: pTGI (converted); how it was run: as §1
SK-OV-3 = assay: Growth inhibition of human SKOV3 cells after 48 hrs by SRB assay; details: SK-OV-3, 48 h; for TGI: read-out: pTGI (converted); how it was run: as §1
OVCAR-3 = assay: Growth inhibition of human OVCAR-3 cells after 48 hrs by SRB assay; details: OVCAR-3, 48 h; for TGI: read-out: pTGI (converted); how it was run: as §1
MOLT-4 = assay: Growth inhibition of human MOLT4 cells after 48 hrs by SRB assay; details: MOLT-4, 48 h; for TGI: read-out: pTGI (converted); how it was run: as §1
OVCAR-4 = assay: Growth inhibition of human OVCAR4 cells after 48 hrs by SRB assay; details: OVCAR-4, 48 h; for TGI: read-out: pTGI (converted); how it was run: as §1
Malme-3M = assay: Growth inhibition of human MALME-3M cells after 48 hrs by SRB assay; details: for TGI: read-out: pTGI (converted); how it was run: as §1
NCI/ADR-RES = assay: Growth inhibition of human NCI/ADR-RES cells after 48 hrs by SRB assay; details: for TGI: read-out: pTGI (converted); how it was run: as §1
NCI-H460 = assay: Growth inhibition of human NCI-H460 cells after 48 hrs by SRB assay; details: NCI-H460, 48 h; for TGI: read-out: pTGI (converted); how it was run: as §1
UO-31 = assay: Growth inhibition of human UO31 cells after 48 hrs by SRB assay; details: UO-31, 48 h; for TGI: read-out: pTGI (converted); how it was run: as §1
RXF 393 = assay: Growth inhibition of human RXF393 cells after 48 hrs by SRB assay; details: RXF 393, 48 h; how it was run: as §1

## CCN(CC)c1ccc(C2CC(c3cc(OC)c(OC)c(OC)c3)=NN2)cc1 (stereo not given)
[1]
  GI50: 398 nM
  TGI: 3980 nM
BT-549
  GI50: 398 nM
  TGI: 5010 nM
HT-29
  GI50: 316 nM
  TGI: > 100000 nM
U-251
  GI50: 398 nM
  TGI: > 100000 nM
T47D
  TGI: > 100000 nM
SK-MEL-5
  GI50: 794 nM
  TGI: 3160 nM
[2]
  GI50: 251 nM
  TGI: 631 nM
HL-60(TB)
  GI50: 251 nM
  TGI: 2000 nM
UACC-62
  GI50: 398 nM
  TGI: 50100 nM
EKVX
  GI50: 398 nM
  TGI: 794 nM
SF-539
  GI50: 316 nM
  TGI: 1260 nM
PC-3
  GI50: 316 nM
  TGI: 63100 nM
KM12
  GI50: 398 nM
  TGI: > 100000 nM
CCRF-CEM
  GI50: 200 nM
  TGI: 631 nM
HOP-62
  GI50: 316 nM
  TGI: 3980 nM
HCT-116
  GI50: 251 nM
  TGI: 1000 nM
HCC 2998
  GI50: 631 nM
  TGI: 7940 nM
MCF7
  GI50: 158 nM
  TGI: 1580 nM
COLO 205
  GI50: 398 nM
  TGI: 1580 nM
SF-295
  GI50: 100 nM
  TGI: 316 nM
IGROV-1
  GI50: 316 nM
  TGI: 6310 nM
K562
  GI50: 398 nM
  TGI: 12600 nM
SF-268
  GI50: 794 nM
TK-10
  GI50: 39800 nM
  TGI: > 100000 nM
A498
  GI50: 398 nM
  TGI: 794 nM
MDA-MB-435
  GI50: 158 nM
  TGI: 316 nM
OVCAR-8
  GI50: 398 nM
  TGI: 7940 nM
SK-OV-3
  GI50: 501 nM
  TGI: > 100000 nM
OVCAR-3
  GI50: 398 nM
  TGI: > 100000 nM
MOLT-4
  GI50: 1260 nM
  TGI: 5010 nM
OVCAR-4
  GI50: 1000 nM
  TGI: > 100000 nM
Malme-3M
  GI50: 20000 nM
  TGI: > 100000 nM
NCI/ADR-RES
  GI50: 501 nM
  TGI: > 100000 nM
NCI-H460
  GI50: 316 nM
  TGI: 12600 nM
UO-31
  GI50: 794 nM
  TGI: > 100000 nM

## COc1ccc(/C=C\c2cc(OC)c(OC)c(OC)c2)cc1O [COMBRETASTATIN A4]
[1]
  GI50: 158 nM
  TGI: 6310 nM
BT-549
  GI50: 10 nM
  TGI: 2000 nM
HT-29
  GI50: 631 nM
  TGI: 6310 nM
U-251
  GI50: 50.1 nM
  TGI: 12600 nM
T47D
  GI50: 50100 nM
  TGI: > 100000 nM
SK-MEL-5
  GI50: 10 nM
  TGI: 10 nM
[2]
  GI50: 158 nM
  TGI: 7940 nM
HL-60(TB)
  GI50: 31.6 nM
  TGI: 63.1 nM
UACC-62
  GI50: 10 nM
  TGI: 63100 nM
EKVX
  GI50: 398 nM
  TGI: 79400 nM
SF-539
  GI50: 39.8 nM
  TGI: 200 nM
PC-3
  GI50: 39.8 nM
  TGI: > 100000 nM
KM12
  GI50: 50.1 nM
  TGI: 794 nM
CCRF-CEM
  GI50: 100 nM
  TGI: 5010 nM
HOP-62
  GI50: 200 nM
  TGI: 2510 nM
HCT-116
  GI50: 31.6 nM
  TGI: 200 nM
HCC 2998
  GI50: 50.1 nM
  TGI: 1260 nM
MCF7
  GI50: 39.8 nM
  TGI: 79400 nM
COLO 205
  GI50: 2510 nM
  TGI: 50100 nM
SF-295
  GI50: 63.1 nM
  TGI: 1260 nM
IGROV-1
  GI50: 63.1 nM
  TGI: 63100 nM
K562
  GI50: 31.6 nM
  TGI: 2000 nM
SF-268
  GI50: 126 nM
SF-268; read-out: pTGI (converted)
  TGI: 50100 nM
TK-10
  GI50: 631 nM
  TGI: 3980 nM
A498
  GI50: 50.1 nM
  TGI: 794 nM
MDA-MB-435
  GI50: 31.6 nM
  TGI: 79.4 nM
OVCAR-8
  GI50: 39.8 nM
  TGI: 39800 nM
SK-OV-3
  GI50: 31600 nM
  TGI: > 100000 nM
OVCAR-3
  GI50: 39.8 nM
  TGI: 158 nM
MOLT-4
  GI50: 100 nM
  TGI: 3980 nM
OVCAR-4
  GI50: 251 nM
  TGI: 79400 nM
RXF 393
  GI50: 1000 nM
RXF 393; read-out: pTGI (converted)
  TGI: 79400 nM
Malme-3M
  GI50: 501 nM
  TGI: 79400 nM
NCI/ADR-RES
  GI50: 63.1 nM
  TGI: 398 nM
NCI-H460
  GI50: 31.6 nM
  TGI: 63100 nM
UO-31
  GI50: 200 nM
  TGI: 50100 nM
